Experimental data: ChEMBL document CHEMBL1921751, “Discovery of small molecules that enhance astrocyte differentiation in rat fetal neural stem cells” (Bioorg Med Chem Lett, 2011)
Calls of active or inactive are those of the source. No cut-off for these calls is given here.

Assays:
NSC [1] = assay: Induction of Sprague-Dawley rat embryonic cortex NSC differentiation assessed as GFAP-positive cells at 5 uM after 4 days by immunocytochemistry analysis relative to control; type: functional
Procedure, shortened: (§1)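 E14 rat cortical NSCs were grown as neurospheres, dissociated and plated on poly-D-lysine in growth-factor-free medium with 2% B27. They received 5 µM compound or 0.05% DMSO at 37 °C, 5% CO2, for 4 days. Cells were fixed in 4% PFA, stained with anti-GFAP or TuJ1 plus Cy3 secondary, and DAPI-counterstained. Positive/DAPI cells in random fields were normalised to control; mean±SEM, n=6, t-test.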

NSC [2] = assay: Induction of Sprague-Dawley rat embryonic cortex NSC differentiation assessed as TuJ1-positive cells at 5 uM after 4 days by immunocytochemistry analysis; type: functional, cell-based; procedure, shortened: as §1
NSC [3] = assay: Induction of GFAP mRNA expression in Sprague-Dawley rat embryonic cortex NSC at 5 uM after 1 day by RT-PCR analysis relative to control; type: functional
Procedure, shortened: (§2)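 First-strand cDNA was made from 2 µg total RNA using oligo(dT) primers and RevertAid reverse transcriptase. PCR ran 94 °C 5 min, then 26 cycles of 94 °C, 55–58 °C and 72 °C (0.5 min each), with a final 72 °C extension for 10 min.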

NSC [4] = assay: Induction of S100 mRNA expression in Sprague-Dawley rat embryonic cortex NSC at 5 uM after 1 day by RT-PCR analysis relative to control; type: functional; procedure, shortened: as §2
NSC [5] = assay: Induction of beta3 tubulin mRNA expression in Sprague-Dawley rat embryonic cortex NSC at 5 uM after 1 day by RT-PCR analysis; type: functional, cell-based; procedure, shortened: as §2
NSC [6] = assay: Cytotoxicity against Sprague-Dawley rat embryonic cortex NSC assessed as changes in morphology at 5 uM after 4 days by microscopic analysis; type: cell-based; settings: 96 h
NSC [7] = assay: Cytotoxicity against Sprague-Dawley rat embryonic cortex NSC assessed as reduction in nuclei count at 5 uM after 4 days using DAPI staining by fluorescent microscopic analysis; type: cell-based; settings: 96 h

Compound | Activity (NSC [1]) | Activity (NSC [2]) | Activity (NSC [3]) | Activity (NSC [4]) | Activity (NSC [5]) | fold change (FC) (NSC [1]) | fold change (FC) (NSC [3]) | fold change (FC) (NSC [4]) | Activity (NSC [6]) | Activity (NSC [7])
O=S(=O)(NC(c1ccc(F)cc1)c1nnc(-c2ccccc2)o1)c1ccccc1 (configuration not stated) | Active | inactive | Active | Active | inactive | – | – | – | – | –
O=C(Cc1ccccc1)NC(c1ccc(F)cc1)c1nnc(-c2ccccc2)o1 (configuration not stated) | – | inactive | – | – | inactive | 2 | 2 | 2 | – | –
O=C(NC(c1ccc(F)cc1)c1nnc(-c2ccccc2)o1)c1ccccc1 (configuration not stated) | Active | inactive | Active | Active | inactive | – | – | – | – | –
CC(C)(C)OC(=O)NC(c1ccc(F)cc1)c1nnc(-c2ccccc2)o1 (configuration not stated) | Active | inactive | Active | Active | inactive | – | – | – | – | –
O=S(=O)(Cc1ccccc1)NC(c1ccc(F)cc1)c1nnc(-c2ccccc2)o1 (configuration not stated) | Active | inactive | Active | Active | inactive | – | – | – | – | –
O=C(Cc1ccccc1)NC(c1ccccc1)c1nnc(-c2ccccc2)o1 (configuration not stated) | – | inactive | – | – | inactive | 2 | 2 | 2 | Non-toxic | Non-toxic
